Results from different studies.
Protocols differ between the studies behind these lines.
Cell line: MCF7
Observed: cell growth or viability

SMILES | assay | conditions | measurement | value
CC(=O)Nc1ccc(/C(C)=N/N=c2\sc(C(C)=O)nn2-c2ccc(C)cc2)cc1 | MTT | 5 µM | viability | 21.2%
C[C@@H]1CC[C@@H]([C@@](O)(CNCc2ccccc2)COCc2ccccc2)[C@H](OCc2ccccc2)C1 | MTT | 10 µM, 72 h | inhibition | 94.8%
CC(=O)c1nn(-c2ccc(C)cc2)/c(=N/N=C(\C)c2ccc(NC(=O)c3ccccc3)cc2)s1 | MTT | 1.25 µM | viability | 5.3%
O=C(Nc1ccc(Oc2nnc(-c3ccc(Cl)cc3)c3ccccc23)cc1)c1cccc([N+](=O)[O-])c1 | MTT | 10 µM | cell death | 92%
COc1ccc(CNC[C@@](C)(O)[C@@H]2CC[C@@H](C)C[C@H]2OCc2ccccc2)cc1 | MTT | 10 µM, 72 h | inhibition | 92.4%
CCOC(=O)c1nn(-c2cccc(Cl)c2)/c(=N/N=C(\C)c2ccc(NC(=O)c3ccccc3)cc2)s1 | MTT | 5 µM | viability | 2.46%
COc1ccc(COC[C@@](O)(CNCc2ccccc2)[C@@H]2CC[C@@H](C)C[C@H]2OCc2ccc(OC)cc2)cc1 | MTT | 10 µM, 72 h | inhibition | 96.2%
CC(=O)c1nn(-c2ccccc2Cl)/c(=N/N=C(\C)c2ccc(NC(=O)c3ccccc3)cc2)s1 | MTT | 1.25 µM | viability | 6.34%
C[C@@H]1CC[C@@H]([C@](C)(O)CNCc2cccc(F)c2)[C@H](OCc2ccccc2)C1 | MTT | 30 µM, 72 h | inhibition | 95.6%
CCOC(=O)c1nn(-c2cccc(Cl)c2)/c(=N/N=C(\C)c2ccc(NC(=O)c3ccc(Cl)cc3)cc2)s1 | MTT | 78 nM | viability | 73.5%
CC(=NNC(=O)c1ccccc1Br)c1ccc(Nc2nnc(-c3ccc(Cl)cc3)c3ccccc23)cc1 | MTT | 0.312 µM | cell death | 6.55%
Cc1ccc(-c2cc(-c3ccc(Cl)c(F)c3)c3c(=O)[nH]c(=O)[nH]c3n2)cc1 | MTT | 48 h | IC50 | 14.6 µM
CC(=NNC(=O)c1cccnc1)c1ccc(Nc2nnc(-c3ccc(Cl)cc3)c3ccccc23)cc1 | MTT | 0.312 µM, 24 h | viability | 100%
C=C(COCc1ccccc1)[C@@H]1CC[C@@H](C)C[C@H]1OCc1ccccc1 | MTT | 30 µM, 72 h | inhibition | 40.3%
CC(=NNC(=O)c1ccccc1Cl)c1ccc(Nc2nnc(-c3ccc(Cl)cc3)c3ccccc23)cc1 | MTT | 0.625 µM | cell death | 0.177%
Cc1nc(Nc2ccc3c(c2)/C(=C/c2ccccc2C)C(=O)N3C)c2ccccc2n1 | MTT | – | IC50 | 21.4 µM
S=C(Nc1ccccc1)Nc1ccc(Oc2nnc(-c3ccc(Cl)cc3)c3ccccc23)cc1 | MTT | 10 µM | cell death | 97.2%
C[C@@H]1CC[C@@H]([C@@](O)(CNCc2ccccc2)COCc2ccc(F)cc2)[C@H](OCc2ccc(F)cc2)C1 | MTT | 30 µM, 72 h | inhibition | 100%
O=C(Nc1ccccc1)Nc1ccc(Oc2nnc(-c3ccc(Cl)cc3)c3ccccc23)cc1 | MTT | 0.312 µM, 24 h | viability | 11.3%
O=C1CC[C@H](N2Cc3cc(N4CCN(CC5CCN(c6ccc([C@@H]7c8ccc(O)cc8CC[C@@H]7c7ccccc7)cc6)CC5)CC4)ccc3C2=O)C(=O)N1 | ATP luminescence | 5 days | GI50 | 0.0033 µM
